One data set deals with Insulin receptor (Homo sapiens, UniProt P06213). Put plainly: Inhibition of INSR (unknown origin).
The target of data set [1] is Calcium/calmodulin-dependent protein kinase kinase 2 (Mus musculus, UniProt Q8C078). Put plainly: Inhibition of CAMKK2 in mouse N39 cells assessed as decrease in AMPKalpha phosphorylation at T172 preincubated for 80 mins followed by […] addition by ELISA. The class given is cell-based. An outline of the steps:
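Mouse N39 cells seeded ~1000 cells/well, cultured overnight at 37°C, 5% CO2, then exposed to compound in DMSO for 80 min before ionomycin stimulation ([…] as added). Cells were lysed in extraction buffer for 30 min on ice, then diluted into ice-cold lysis buffer containing protease and phosphatase inhibitors for MSD read-out.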
For orientation: An ELISA detects its analyte on a solid surface through an enzyme-linked reagent.

For data set [2], the target named is T1, Inhibitor of nuclear factor kappa-B kinase subunit alpha (Homo sapiens, UniProt O15111).
T1 sequence (O15111 whole entry): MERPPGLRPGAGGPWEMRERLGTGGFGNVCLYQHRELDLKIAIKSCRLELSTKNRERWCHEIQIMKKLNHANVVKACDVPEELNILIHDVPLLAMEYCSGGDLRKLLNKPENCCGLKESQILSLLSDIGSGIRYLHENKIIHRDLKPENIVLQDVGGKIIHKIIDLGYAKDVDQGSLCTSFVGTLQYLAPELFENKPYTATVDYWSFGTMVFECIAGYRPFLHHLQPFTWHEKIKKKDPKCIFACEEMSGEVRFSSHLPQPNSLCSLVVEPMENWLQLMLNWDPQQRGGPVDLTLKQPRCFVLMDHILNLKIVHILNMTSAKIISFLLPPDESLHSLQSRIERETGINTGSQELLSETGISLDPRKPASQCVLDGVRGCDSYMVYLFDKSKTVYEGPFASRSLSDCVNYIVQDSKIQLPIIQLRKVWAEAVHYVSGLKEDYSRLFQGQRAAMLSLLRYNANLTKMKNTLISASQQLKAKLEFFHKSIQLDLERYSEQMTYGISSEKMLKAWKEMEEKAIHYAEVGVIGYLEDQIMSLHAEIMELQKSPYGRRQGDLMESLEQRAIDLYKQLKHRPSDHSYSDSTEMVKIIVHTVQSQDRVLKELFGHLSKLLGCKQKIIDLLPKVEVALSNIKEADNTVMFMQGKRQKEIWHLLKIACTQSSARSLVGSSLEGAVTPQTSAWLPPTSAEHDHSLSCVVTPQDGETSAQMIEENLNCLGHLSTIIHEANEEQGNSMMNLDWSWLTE
Put plainly: Inhibition of IKK1 (unknown origin).

In data set [3] the target is Calcium/calmodulin-dependent protein kinase kinase 2 (Homo sapiens, UniProt Q96RR4). The data set is described as follows: Inhibition of full-length human GST-tagged CAMKK2 using 5FAM-AKPKGNKDYHLQTCCGSLAYRRR-amide as substrate preincubated for 30 mins followed by substrate addition measured after 120 mins by fluorescence polarization assay. A general note: Fluorescence polarisation rises when a labelled molecule tumbles more slowly, as on binding a larger partner.

Data set [4] deals with Mitogen-activated protein kinase 8 (Homo sapiens, UniProt P45983). Put plainly: Inhibition of JNK1 (unknown origin).
Data set [5] has as its system Rattus norvegicus. Put plainly: Reduction of food intake in Sprague-Dawley rat at 30 mg/kg, po administered 1 hr measured for 4 hrs. The class given is ADME, organism-based. To be noted: in vivo.
For data set [6], the target named is T2, Discoidin domain-containing receptor 2 (Homo sapiens, UniProt Q16832).
T2 sequence (Q16832 whole entry): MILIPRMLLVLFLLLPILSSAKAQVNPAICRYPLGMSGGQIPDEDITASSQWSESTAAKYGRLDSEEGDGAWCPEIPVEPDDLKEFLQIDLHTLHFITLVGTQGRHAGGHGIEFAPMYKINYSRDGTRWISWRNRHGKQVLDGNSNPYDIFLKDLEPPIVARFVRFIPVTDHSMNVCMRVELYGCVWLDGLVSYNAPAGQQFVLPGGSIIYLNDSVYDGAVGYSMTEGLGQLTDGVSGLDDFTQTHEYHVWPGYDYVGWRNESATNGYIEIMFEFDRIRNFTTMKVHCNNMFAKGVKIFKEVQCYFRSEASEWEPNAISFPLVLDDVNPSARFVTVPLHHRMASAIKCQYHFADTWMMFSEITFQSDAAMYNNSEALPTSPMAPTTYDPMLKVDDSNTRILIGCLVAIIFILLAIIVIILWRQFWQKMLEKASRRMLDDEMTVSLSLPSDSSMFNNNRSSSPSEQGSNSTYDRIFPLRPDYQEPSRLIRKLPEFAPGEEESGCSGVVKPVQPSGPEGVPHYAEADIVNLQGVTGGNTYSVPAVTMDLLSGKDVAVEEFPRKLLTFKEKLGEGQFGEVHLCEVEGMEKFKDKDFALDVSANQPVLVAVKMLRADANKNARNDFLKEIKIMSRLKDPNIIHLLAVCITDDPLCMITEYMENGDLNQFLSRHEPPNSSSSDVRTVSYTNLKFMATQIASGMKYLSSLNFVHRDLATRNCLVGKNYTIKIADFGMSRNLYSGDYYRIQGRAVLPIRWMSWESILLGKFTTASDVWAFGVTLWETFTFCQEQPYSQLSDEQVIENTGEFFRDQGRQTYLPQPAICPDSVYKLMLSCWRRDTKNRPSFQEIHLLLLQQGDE
Put plainly: Inhibition of DDR2 (unknown origin).

The test system of data set [7] is Rattus norvegicus. Put plainly: Inhibition of ghrelin-induced food intake in Sprague-Dawley rat at 30 mg/kg, po administered 1 hr followed by ghrelin addition measured for 4 hrs relative to control. The class given is functional.
A short description of data set [8]: Solubility of the compound in pH 7.4 phosphate buffer saline after 1 hr by chemiluminescence nitrogen detection method. Conditions: phosphate buffered saline. It is filed as physicochemical. The procedure, abridged:
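Kinetic solubility: 10 mM DMSO stock diluted 1:20 into 10 mM phosphate-buffered saline pH 7.4, equilibrated 1 h at RT, filtered, and filtrate quantified by calibrated flow-injection chemiluminescent nitrogen detection.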

Data set [9] is described as follows: Cmax in CD rat at 30 mg/kg, po. It is filed as ADME, organism-based. Also on record: dose 30 mg/kg, route oral. Conditions: in vivo.
Data set [10] is described as follows: Ratio of drug level in brain to plasma in CD rat at 30 mg/kg, po. To be noted: read-out: BPR. The class given is ADME, organism-based.
A further data set deals with T3, Aurora kinase A (Homo sapiens, UniProt O14965).
T3 sequence (O14965 whole entry): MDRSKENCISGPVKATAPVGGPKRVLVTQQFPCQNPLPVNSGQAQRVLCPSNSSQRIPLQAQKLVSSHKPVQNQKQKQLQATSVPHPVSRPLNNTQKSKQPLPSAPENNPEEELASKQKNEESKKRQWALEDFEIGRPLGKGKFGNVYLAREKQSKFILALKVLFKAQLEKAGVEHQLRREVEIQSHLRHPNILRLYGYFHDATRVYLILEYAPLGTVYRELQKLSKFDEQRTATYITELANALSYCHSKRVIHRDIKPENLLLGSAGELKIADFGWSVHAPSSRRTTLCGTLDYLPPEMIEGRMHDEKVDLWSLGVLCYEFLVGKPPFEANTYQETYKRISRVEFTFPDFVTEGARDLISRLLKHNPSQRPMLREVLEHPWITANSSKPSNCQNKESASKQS
Put plainly: Inhibition of aurora A (unknown origin).

Data set [11] is described as follows: Ratio of drug level in brain to plasma in CD rat at 10 mg/kg, po. The class given is ADME, organism-based. To be noted: read-out: BPR.
Data set [12] in a line: Cmax in CD rat at 10 mg/kg, po. The class given is ADME, organism-based. More on the design: dose 10 mg/kg, route oral. Conditions: in vivo.

Each structure is given as a SMILES string. Values after ≈ are worked out from the molar mass of the structure shown.

Insulin receptor, sequence (P06213 28-758 limits assumed): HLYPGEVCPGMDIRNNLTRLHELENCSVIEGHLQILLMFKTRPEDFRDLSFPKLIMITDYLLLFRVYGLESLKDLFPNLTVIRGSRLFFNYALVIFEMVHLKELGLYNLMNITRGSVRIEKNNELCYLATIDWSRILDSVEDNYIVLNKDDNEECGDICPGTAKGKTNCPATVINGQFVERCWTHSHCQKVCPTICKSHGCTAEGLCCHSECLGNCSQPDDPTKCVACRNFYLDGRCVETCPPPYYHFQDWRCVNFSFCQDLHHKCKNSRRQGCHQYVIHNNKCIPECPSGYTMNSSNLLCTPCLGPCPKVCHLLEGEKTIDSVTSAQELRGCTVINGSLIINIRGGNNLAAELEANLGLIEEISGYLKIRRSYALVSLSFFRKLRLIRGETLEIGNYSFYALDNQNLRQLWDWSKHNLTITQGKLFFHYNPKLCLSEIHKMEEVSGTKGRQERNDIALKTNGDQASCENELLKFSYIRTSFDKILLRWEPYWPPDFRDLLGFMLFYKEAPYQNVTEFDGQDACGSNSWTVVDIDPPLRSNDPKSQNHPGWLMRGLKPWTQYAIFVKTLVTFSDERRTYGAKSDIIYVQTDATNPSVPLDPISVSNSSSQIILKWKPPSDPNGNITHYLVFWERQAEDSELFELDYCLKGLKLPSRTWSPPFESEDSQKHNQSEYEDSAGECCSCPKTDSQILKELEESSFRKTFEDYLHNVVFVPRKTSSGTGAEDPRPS
Insulin receptor, sequence (P06213 763-1382 limits assumed): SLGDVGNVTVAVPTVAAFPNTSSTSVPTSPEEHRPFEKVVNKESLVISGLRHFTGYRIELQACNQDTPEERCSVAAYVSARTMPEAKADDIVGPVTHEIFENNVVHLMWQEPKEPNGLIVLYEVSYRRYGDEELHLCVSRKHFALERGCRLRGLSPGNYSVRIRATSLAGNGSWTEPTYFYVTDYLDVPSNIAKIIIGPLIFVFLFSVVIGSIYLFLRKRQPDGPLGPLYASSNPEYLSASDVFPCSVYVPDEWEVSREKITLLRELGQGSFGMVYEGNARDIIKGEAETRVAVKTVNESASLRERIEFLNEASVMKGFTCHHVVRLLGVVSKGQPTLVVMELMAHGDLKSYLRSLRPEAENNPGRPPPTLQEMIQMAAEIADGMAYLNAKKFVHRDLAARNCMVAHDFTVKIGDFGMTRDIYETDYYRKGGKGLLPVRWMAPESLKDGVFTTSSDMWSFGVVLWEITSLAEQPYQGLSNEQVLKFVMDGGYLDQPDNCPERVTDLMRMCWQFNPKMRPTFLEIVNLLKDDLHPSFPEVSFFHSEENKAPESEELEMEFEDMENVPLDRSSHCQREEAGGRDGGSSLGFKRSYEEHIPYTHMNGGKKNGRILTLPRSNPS
Calcium/calmodulin-dependent protein kinase kinase 2 (Homo sapiens, UniProt Q96RR4), sequence (Q96RR4 whole entry): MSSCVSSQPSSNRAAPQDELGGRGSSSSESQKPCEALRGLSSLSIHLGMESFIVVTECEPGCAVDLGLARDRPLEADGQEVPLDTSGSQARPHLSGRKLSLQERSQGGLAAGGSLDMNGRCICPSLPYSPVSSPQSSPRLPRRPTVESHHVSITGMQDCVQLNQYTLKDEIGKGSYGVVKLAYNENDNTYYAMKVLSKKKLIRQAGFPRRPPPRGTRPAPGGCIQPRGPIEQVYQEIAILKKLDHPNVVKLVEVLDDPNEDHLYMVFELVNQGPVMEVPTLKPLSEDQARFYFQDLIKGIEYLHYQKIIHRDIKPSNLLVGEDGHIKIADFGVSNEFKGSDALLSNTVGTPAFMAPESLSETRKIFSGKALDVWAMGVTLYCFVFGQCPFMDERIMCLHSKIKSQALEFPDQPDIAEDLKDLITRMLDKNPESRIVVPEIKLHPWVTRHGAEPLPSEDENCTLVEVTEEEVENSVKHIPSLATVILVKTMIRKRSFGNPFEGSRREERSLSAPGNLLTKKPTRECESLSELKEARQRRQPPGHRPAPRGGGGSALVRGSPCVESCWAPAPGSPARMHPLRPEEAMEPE
Calcium/calmodulin-dependent protein kinase kinase 2 (Mus musculus, UniProt Q8C078), sequence (Q8C078 whole entry): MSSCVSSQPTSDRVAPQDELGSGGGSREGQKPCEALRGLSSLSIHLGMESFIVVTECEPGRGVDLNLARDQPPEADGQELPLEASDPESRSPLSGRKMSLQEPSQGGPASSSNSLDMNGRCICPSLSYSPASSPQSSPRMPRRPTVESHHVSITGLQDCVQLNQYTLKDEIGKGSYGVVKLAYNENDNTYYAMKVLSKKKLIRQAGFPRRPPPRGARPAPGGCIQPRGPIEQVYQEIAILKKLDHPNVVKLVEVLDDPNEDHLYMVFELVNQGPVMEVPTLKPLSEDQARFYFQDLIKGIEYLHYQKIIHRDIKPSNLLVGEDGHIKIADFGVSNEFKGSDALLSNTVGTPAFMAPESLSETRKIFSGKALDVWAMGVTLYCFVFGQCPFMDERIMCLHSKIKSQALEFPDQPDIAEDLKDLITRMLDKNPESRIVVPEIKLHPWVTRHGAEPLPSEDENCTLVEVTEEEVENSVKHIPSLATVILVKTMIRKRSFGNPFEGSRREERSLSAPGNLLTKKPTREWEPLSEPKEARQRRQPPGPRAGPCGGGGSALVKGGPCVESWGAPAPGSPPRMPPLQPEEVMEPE
Mitogen-activated protein kinase 8, sequence (P45983 whole entry): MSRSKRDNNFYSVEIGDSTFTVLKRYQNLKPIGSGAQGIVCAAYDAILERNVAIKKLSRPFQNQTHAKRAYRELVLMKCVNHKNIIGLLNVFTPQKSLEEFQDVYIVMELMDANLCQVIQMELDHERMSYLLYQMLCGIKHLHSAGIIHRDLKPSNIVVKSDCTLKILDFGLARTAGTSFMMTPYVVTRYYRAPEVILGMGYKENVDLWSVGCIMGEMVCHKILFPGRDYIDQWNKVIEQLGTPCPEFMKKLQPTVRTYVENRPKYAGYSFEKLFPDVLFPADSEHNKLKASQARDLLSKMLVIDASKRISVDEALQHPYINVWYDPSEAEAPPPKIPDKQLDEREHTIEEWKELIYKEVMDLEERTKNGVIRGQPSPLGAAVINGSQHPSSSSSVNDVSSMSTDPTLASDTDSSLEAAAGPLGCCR

With `Cc1cc(OCCN2CCOCC2)ccc1-c1cc2c(-c3ccc(C#N)c(C(C)C)c3)ccnc2[nH]1`, the IC50 on Insulin receptor (read-out: IC50) was greater than 10000 nM; on Insulin receptor (read-out: pIC50 (converted)) it was greater than 10000 nM; in data set [1] it was 501 nM; in data set [2], greater than 25100 nM; in data set [3] it was 6.31 nM; in [4] it was greater than 10000 nM. The IC50 (in data set [6]; on Aurora kinase A) was greater than 10000 nM throughout. For the same compound, in the data set on Rattus norvegicus [5], the Activity result was “Non-Toxic”. Moreover, in the data set on Rattus norvegicus [7], 30 mg/kg produced 40% inhibition in vivo. For the same compound, the solubility (as a rule, the dissolved amount per volume that the medium holds) at 1 h in data set [8] is less than 1 µM. Moreover, the Cmax – broadly, the highest concentration seen after dosing – in data set [9] is 964 ng/mL. The Kp in [10] was found to be 0.9.
Take `COc1ccccc1-c1cc2c(-c3ccc(C(N)=O)c(C4CCCC4)c3)ccnc2[nH]1`: the IC50 at Insulin receptor (read-out: pIC50 (converted)) is 794 nM; in [1], 100 nM; in data set [2] it was 2510 nM; in data set [3] it was 2 nM; in data set [4], 2000 nM. Moreover, in data set [11], the Kp came to 3.2. This compound also yielded a solubility at 1 h in data set [8] of 7 µM (≈ 2.88 µg/mL). Besides, the peak level in data set [12] (Cmax) was 35 ng/mL.

(Values after ChEMBL document CHEMBL4118126, “An orally available, brain-penetrant CAMKK2 inhibitor reduces food intake in rodent model” (Bioorg Med Chem Lett, 2018).)
